{"source": "ChEMBL document CHEMBL1149444", "about": "“Discovery of imidazo[1,2-b][1,2,4]triazines as GABA(A) alpha2/3 subtype selective agonists for the treatment of anxiety” (J Med Chem, 2006)", "key": {"[1]": {"molecular_target": "T1, GABA-A receptor; alpha-3/beta-3/gamma-2 (Homo sapiens, UniProt P18507+P28472+P34903)", "T1 sequence (P18507 whole entry)": "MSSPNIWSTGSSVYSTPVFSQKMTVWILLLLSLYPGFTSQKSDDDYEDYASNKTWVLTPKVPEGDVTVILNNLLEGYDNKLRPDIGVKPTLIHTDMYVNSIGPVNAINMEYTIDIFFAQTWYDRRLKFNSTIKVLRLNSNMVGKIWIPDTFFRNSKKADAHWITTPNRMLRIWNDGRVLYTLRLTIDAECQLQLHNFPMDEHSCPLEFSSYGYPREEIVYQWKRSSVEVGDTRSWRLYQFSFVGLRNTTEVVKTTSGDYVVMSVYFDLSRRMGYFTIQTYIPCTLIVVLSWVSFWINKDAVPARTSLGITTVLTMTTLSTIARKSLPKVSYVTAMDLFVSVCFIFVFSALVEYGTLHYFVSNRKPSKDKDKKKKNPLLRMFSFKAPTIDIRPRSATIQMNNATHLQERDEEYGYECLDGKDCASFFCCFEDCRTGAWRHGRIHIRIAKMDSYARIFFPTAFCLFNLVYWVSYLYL", "T1 sequence (P28472 whole entry)": "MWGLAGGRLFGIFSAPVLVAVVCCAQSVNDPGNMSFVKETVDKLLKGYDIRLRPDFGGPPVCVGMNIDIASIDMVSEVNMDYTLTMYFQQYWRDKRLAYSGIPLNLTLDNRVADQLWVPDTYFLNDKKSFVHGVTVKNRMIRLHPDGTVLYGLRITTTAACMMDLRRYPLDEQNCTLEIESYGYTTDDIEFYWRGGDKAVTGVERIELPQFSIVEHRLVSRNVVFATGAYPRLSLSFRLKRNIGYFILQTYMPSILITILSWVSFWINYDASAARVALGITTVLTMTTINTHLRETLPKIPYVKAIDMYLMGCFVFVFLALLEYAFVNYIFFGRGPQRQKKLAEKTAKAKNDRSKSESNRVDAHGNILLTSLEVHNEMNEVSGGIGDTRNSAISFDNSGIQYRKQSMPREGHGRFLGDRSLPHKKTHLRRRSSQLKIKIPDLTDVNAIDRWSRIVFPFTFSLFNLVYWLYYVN", "T1 sequence (P34903 whole entry)": "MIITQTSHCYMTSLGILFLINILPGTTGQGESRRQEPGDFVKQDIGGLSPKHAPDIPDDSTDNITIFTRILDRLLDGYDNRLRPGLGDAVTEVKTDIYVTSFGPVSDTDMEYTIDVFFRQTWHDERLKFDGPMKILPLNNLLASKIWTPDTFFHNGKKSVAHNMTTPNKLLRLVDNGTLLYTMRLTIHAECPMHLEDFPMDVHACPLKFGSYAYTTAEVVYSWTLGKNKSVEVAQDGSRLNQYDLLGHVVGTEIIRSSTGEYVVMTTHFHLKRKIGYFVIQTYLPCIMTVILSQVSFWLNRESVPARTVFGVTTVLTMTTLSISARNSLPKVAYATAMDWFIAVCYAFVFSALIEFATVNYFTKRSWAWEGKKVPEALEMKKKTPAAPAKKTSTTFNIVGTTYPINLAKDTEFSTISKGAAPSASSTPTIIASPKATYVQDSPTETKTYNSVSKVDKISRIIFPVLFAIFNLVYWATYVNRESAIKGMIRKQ", "test": "Displacement of [3H]Ro 15-1788 from recombinant human GABAA alpha3 receptor plus beta-3-gamma-2 expressed in L(tk-) cells", "type": "cell-based", "method_in_brief": "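Inhibition of [3H]Ro15-1788 binding to human recombinant GABAA receptors stably expressed in L(tk-) cells, alpha subunit combined with beta3 and gamma2. Six to eight test concentrations spaced in half-log units. Ki reported as geometric mean of n = 2-12.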"}, "[2]": {"molecular_target": "T2, GABA-A receptor; alpha-2/beta-3/gamma-2 (Homo sapiens, UniProt P18507+P28472+P47869)", "T2 sequence (P18507 whole entry)": "T1 sequence (P18507 whole entry)", "T2 sequence (P28472 whole entry)": "T1 sequence (P28472 whole entry)", "T2 sequence (P47869 whole entry)": "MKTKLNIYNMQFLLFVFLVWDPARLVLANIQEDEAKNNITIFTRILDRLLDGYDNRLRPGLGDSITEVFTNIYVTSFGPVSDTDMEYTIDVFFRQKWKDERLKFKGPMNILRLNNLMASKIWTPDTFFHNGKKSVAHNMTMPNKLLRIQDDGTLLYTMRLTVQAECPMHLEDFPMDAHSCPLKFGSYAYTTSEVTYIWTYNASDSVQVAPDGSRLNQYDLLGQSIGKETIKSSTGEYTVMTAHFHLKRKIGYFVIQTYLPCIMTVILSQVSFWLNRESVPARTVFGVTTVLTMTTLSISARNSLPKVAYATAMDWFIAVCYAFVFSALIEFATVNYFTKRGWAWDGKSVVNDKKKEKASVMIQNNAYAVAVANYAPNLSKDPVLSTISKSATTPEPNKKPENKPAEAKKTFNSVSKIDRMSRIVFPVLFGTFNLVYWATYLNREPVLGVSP", "test": "Displacement of [3H] Ro15-1788 from recombinant human GABAA alpha2 receptor plus beta-3-gamma-2 expressed in L(tk-) cells", "type": "cell-based"}, "[3]": {"molecular_target": "GABA-A receptor; alpha-3/beta-3/gamma-2 (Homo sapiens) (UniProt P18507+P28472+P34903)", "test": "Efficacy against recombinant human GABAA alpha3 receptor plus beta-3-gamma-2 expressed in L(tk-) cells by whole cell patch clamp method relative to chlordiazepoxide", "type": "functional, cell-based", "method_in_brief": "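Whole-cell patch clamp on L(tk-) cells stably expressing the receptor (alpha plus beta3gamma2). GABA applied at an EC20-equivalent concentration. Modulation of the current measured with increasing test concentrations. Efficacy expressed relative to the maximal chlordiazepoxide response (set at 1.00) or as a percentage.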"}, "[4]": {"tested_on": "Squirrel monkey", "test": "Anxiolytic effect in squirrel monkey conditioned emotional response test at 0.3 mg/kg, po", "type": "functional, organism-based", "parameters": "dose 0.3 mg/kg", "conditions": "Saimiri sciureus", "method_in_brief": "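Squirrel monkeys dosed po in 0.5% methyl cellulose vehicle. Anxiolysis was read as reversal of the suppression of lever pressing caused by a light cue signalling possible electric shock. Sedation was read as the rate of lever pressing for fruit juice reward on an RPI30 schedule. n = 10-11 per group, p < 0.05 versus vehicle.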"}, "[5]": {"test": "Half life in rhesus at 1 mg/kg, iv or 1 mg/kg, po", "type": "ADME, organism-based, Macaca mulatta", "conditions": "rhesus monkey, in vivo", "method_in_brief": "(§1)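 Pharmacokinetics in rat, dog or rhesus after 1 mg/kg iv and 1 mg/kg po dosing. Plasma clearance (mL/min/kg), half-life (h), volume of distribution (L/kg) and oral bioavailability (%) were derived.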"}, "[6]": {"test": "Volume of distribution in rat at 1 mg/kg, iv or 1 mg/kg, po", "type": "ADME, organism-based", "conditions": "in vivo, read-out: Vdss", "method_in_brief": "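Rat pharmacokinetics after dosing at 1 mg/kg iv and 1 mg/kg po. Plasma clearance in mL/min/kg, half-life in h and volume of distribution in L/kg.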"}, "[7]": {"test": "Oral bioavailability in rat at 1 mg/kg, iv or 1 mg/kg, po", "type": "ADME, organism-based", "conditions": "in vivo", "method_in_brief": "as §1"}}, "note": "Calls of active or inactive are those of the source. The calls are words filed in the database; no cut-off is given here.", "data": [{"smiles": "CC(C)(O)c1cnn2c(-c3ccc(F)c(-c4c(F)cccc4C#N)c3)cnc2n1", "values": [{"measurement": "Ki", "setting": "[1]", "value": 2, "unit": "nM"}, {"measurement": "Ki", "setting": "[2]", "value": 1.8, "unit": "nM"}, {"measurement": "Efficacy", "setting": "[3]", "value": 50, "unit": "%"}, {"measurement": "Activity", "setting": "[4]", "value": "Active"}, {"measurement": "half-life", "setting": "[5]", "value": 4.9, "unit": "h"}, {"measurement": "Vd", "setting": "[6]", "value": 2.1, "unit": "L/kg"}, {"measurement": "bioavailability", "setting": "[7]", "value": 77, "unit": "%"}]}]}
